How the values were obtained:
Type in all cases: toxicity, organism-based
Conditions in all cases: in vivo, 120 h
[1] = system: Rattus norvegicus; experiment: Cardiotoxicity in albino rat assessed as loss of cardiac fibre at 2 mg/kg, po administered for 5 days measured on day 14 by hematoxylin and eosin staining-based microscopic method
Summary of the method: (§1)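 Female albino rats (110-115 g). Doxorubicin given orally at 2 mg/kg daily for 5 days (cumulative 10 mg/kg). Animals observed 14 days, then killed. Hearts fixed in 40% formalin, transverse sections H&E-stained and examined at 100X and 400X for left-ventricle changes.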

[2] = system: Rattus norvegicus; experiment: Cardiotoxicity in albino rat assessed as vacuolation in left ventricle tissue at 2 mg/kg, po administered for 5 days measured on day 14 by hematoxylin and eosin staining-based microscopic method; summary of the method: as §1
[3] = system: Rattus norvegicus; experiment: Cardiotoxicity in albino rat assessed as inflammation in left ventricle tissue at 2 mg/kg, po administered for 5 days measured on day 14 by hematoxylin and eosin staining-based microscopic method; summary of the method: as §1

Measured: Activity

COc1cccc2c1C(=O)c1c(O)c3c(c(O)c1C2=O)C[C@@](O)(C(=O)CO)C[C@@H]3O[C@H]1C[C@H](N)[C@H](O)[C@H](C)O1 [DOXORUBICIN]
Toxic: [1] | [2] | [3]

— ChEMBL document CHEMBL3994595, “Design, synthesis, docking and QSAR study of substituted benzimidazole linked oxadiazole as cytotoxic agents, EGFR and erbB2 receptor inhibitors” (Eur J Med Chem, 2017)
